Test results: article PMC2213384 (The Journal of Experimental Medicine, 1998)
Read-outs that look alike come from different tables or passages of the source. Marks after values point to notes of the source that are not given here.

Tests used:
Qa-1^b [1] = assay type: binding, mouse; settings: for Binding of poly-Gly peptides to Qa-1^b (in words): Table 2 in words, 20 μM; for Blocking of / binding to Qa-1^b at 20 μM (in words): 20 μM competitor
sM3 = assay: SPR direct binding of sM3 to immobilized QdmC5; settings: Fig. 1 B; 0.5 μM sM3, 20 μl at 1 μl/min
sCD1 = assay: SPR direct binding of sCD1 to immobilized QdmC5; settings: data not shown
Qa-1^b [2] = settings: previous finding; ref [6]; cited from earlier work
[3] = Solubility of peptides in running buffer / aqueous solvents; assay type: physicochemical
Summary of the method: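 Solubility was judged for peptides used as competitors in SPR on a Biacore 2000 at 25°C. The running buffer was Hepes-buffered saline, or 2% DMSO in HBS for the hydrophobic leader peptides. Competitors were at 20 μM (poly-Gly series titrated up to 20 μM), co-injected with 0.5 μM soluble Qa-1b at 1 μl/min for 20 min over immobilized QdmC5.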

[4] = biological target: QdmC5 peptide (…) (mouse); assay: SPR
[5] = biological target: QdmC5 peptide (…) (mouse); assay: SPR; remark: listed apart in the source
[6] = biological target: QdmC5 peptide (…) (mouse); assay: SPR; remark: listed apart in the source
[7] = biological target: QdmC5 peptide (…) (mouse); assay: SPR; remark: listed apart in the source
[8] = biological target: soluble Qa-1^b/β2-microglobulin dimer (mouse (C57BL/6) | murine) (UniProt P06339); assay: SPR
UniProt P06339, sequence (P06339 21-357, chain 1 of 2): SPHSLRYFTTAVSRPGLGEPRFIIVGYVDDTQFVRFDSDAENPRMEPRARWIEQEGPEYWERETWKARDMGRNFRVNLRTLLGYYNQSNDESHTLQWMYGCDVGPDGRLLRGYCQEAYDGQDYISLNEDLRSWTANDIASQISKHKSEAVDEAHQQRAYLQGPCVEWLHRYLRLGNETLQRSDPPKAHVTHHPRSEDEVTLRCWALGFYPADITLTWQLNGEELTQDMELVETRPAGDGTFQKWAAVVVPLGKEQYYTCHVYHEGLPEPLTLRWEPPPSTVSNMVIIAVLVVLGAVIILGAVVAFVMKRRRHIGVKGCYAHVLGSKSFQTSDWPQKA
UniProt P06339, sequence (P01887 21-119, chain 2 of 2, further chain): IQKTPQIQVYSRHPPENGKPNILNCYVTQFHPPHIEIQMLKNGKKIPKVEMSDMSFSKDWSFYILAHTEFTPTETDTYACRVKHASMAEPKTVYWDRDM

10-mer: Qdm extended by adding a leucine at position 10 (AMAPRTLLLL)
Binding at 200 nM (in words) (Qa-1^b [1]; Fig. 1 D, 0.5 μM sQa-1^b, competitor 200 nM): almost no binding | Binding relative to the Qdm nonamer at 20 and 2 μM (in words) (Qa-1^b [1]; Fig. 1 D, 0.5 μM sQa-1^b, competitor 20 and 2 μM): decreased binding relative to the nonamer

AMAPCTLLL [QdmC5]
Binding of soluble protein to immobilized peptide (in words) (sM3): failed to bind | Binding of soluble protein to immobilized peptide (in words) (sCD1): failed to bind

AMAPRTLLL [Qdm, reference compound]
Blocking of Qa-1^b binding / binding ability over the titration (in words) (Qa-1^b [1]; Fig. 1 D, 0.5 μM sQa-1^b, competitor 200 nM to 20 μM, 1 μl/min for 20 min): completely blocked binding | Binding to Qa-1^b in 2% DMSO (in words) (Qa-1^b [1]; Fig. 3 B, running buffer 2% DMSO in HBS): bind Qa-1^b | Affinity of binding to Qa-1^b (in words) (Qa-1^b [2]): very high affinity

GMGGGGGLL
Binding of poly-Gly peptides to Qa-1^b (in words) (Qa-1^b [1]): very little binding

GMGGGGLGL
Binding of poly-Gly peptides to Qa-1^b (in words) (Qa-1^b [1]): very little binding

GMGGGGLLL
Blocked binding of sQa-1^b to immobilized QdmC5 peptide (Qa-1^b [1]; highest concentration tested (20 μM)): > 50% | Blocking activity at 200 nM (in words) (Qa-1^b [1]; titration, 200 nM): none | Blocking activity at 2 μM (in words) (Qa-1^b [1]; titration, 2 μM): relatively little blocking activity

MAPRTLLLL
Blocking of / binding to Qa-1^b at 20 μM (in words) (Qa-1^b [1]; Fig. 1 D, 0.5 μM sQa-1^b): failed to bind

MGAMAPRTL
Blocking of / binding to Qa-1^b at 20 μM (in words) (Qa-1^b [1]; Fig. 1 D, 0.5 μM sQa-1^b): failed to bind

VMSPTVLLL
Solubility in 2% DMSO in HBS ([3]; 2% DMSO in HBS (SPR running buffer)): remained soluble | Solubility in aqueous solvents ([3]; aqueous solvents): not soluble in aqueous solvents

soluble Qa-1^b/β2-microglobulin dimer (from UniProt P06339 21-357; P01887 21-119) (complex)
RU, binding in the absence of peptide [4]: 230 RU | RU, binding in the absence of peptide [5]: 263 RU | RU, binding in the absence of peptide [6]: 345 RU | RU, binding in the absence of peptide [7]: 276 RU

AMAPRTLLL [Qdm peptide (…)]
RU of sQa-1^b left on immobilised QdmC5 with 20 μM Qdm [8]: 25 RU
